Arrestin-AP2 inh: inhibitors of beta-arrestin/AP2 binding, primary screen, biochemical, GPCR trafficking, flow cytometry; beta-arrestin 1 C-terminal peptide binding to AP2 beta2-adaptin appendage (human); FITC-arrestin peptide / GST-AP2 beads; AP2 beta2 appendage carries R879A mutation; inhibition, % at 10 µM; actives 0.31% (n = 340,000); AID 504490, 2011;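 active means inhibition above a set limit, near 3 SD of compounds lacking own fluorescence, cut at about 54% in these data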
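Material – GST-tagged AP2 beta2-adaptin appendage (R879A) on 4 µm glutathione beads · Probe or stimulus – fluorescein-tagged arrestin peptide at 50 nM final · Timing – 12 min plus 1 h, RT · Detection – bead flow cytometry, FITC channel · Read-out basis – inhibition as reduced fluorescein signal on beads, percent · Medium – PBS plus Tween 20 (0.05%) and BSA (0.1%)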
Rin1 Abl inh: inhibitors of Rin1-Abl protein binding, primary screen, biochemical, TR-FRET | Tyrosine-protein kinase ABL1 (Homo sapiens) + Ras and Rab interactor 1 (Homo sapiens), … | inhibition, % at 7.35 µM | actives 0.4% (n = 360,000) | AID 588664, 2011; in the data active means inhibition above about 5%, passing the limit was not always enough
Beta2AR agonist: beta2AR agonists driving receptor internalization, primary screen, cell-based, FAP fluorogen, flow cytometry. Beta-2 adrenergic receptor (Homo sapiens), P07550. Am2.2-beta2AR cells. actives 0.43% (n = 340,000). response, % (concentration not given with the values);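 active means response above a set limit, near 3 SD of response in nonfluorescent compounds, cut at about 42% in these data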
MBD2 DNA inh: inhibitors of MBD2 binding to methylated DNA, primary screen, biochemical, TR-FRET, DNA-binding domain, human; Methyl-CpG-binding domain protein 2 (Homo sapiens), Q9UBB5; MBD2 binding to methylated oligonucleotide; inhibition, % at 4.4 µM; actives 0.31% (n = 370,000); AID 686964, 2013; in the data active means inhibition above about 13%
Target sequence (Q9UBB5 whole entry, looked up, the tested form may be a part): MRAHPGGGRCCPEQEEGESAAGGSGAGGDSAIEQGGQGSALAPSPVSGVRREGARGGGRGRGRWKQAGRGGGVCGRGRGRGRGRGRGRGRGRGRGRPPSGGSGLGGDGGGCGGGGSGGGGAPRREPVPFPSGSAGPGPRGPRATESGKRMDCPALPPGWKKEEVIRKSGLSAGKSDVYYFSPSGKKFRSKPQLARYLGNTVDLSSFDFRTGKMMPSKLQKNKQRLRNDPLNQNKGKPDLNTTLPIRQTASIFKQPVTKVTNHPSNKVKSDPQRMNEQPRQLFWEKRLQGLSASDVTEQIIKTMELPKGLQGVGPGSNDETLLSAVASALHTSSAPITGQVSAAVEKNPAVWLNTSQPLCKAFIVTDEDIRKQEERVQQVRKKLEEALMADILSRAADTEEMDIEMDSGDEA
UHRF1 binding: UHRF1 methylated DNA binding inhibitors, primary screen, counter-screen for MBD2 inhibitor project, biochemical, TR-FRET, human UHRF1, single concentration. E3 ubiquitin-protein ligase UHRF1 (Homo sapiens), Q96T88. UHRF1 binding to methylated oligo. inhibition, % at 4.4 µM. actives 0.75% (n = 370,000). AID 687016, 2013; in the data active means inhibition above about 21%;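 further: UHRF1 SRA domain binding a hemimethylated CpG hairpin DNA probe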
ABHD5 PLIN5 PPI: ABHD5-PLIN5 interaction inhibitors, primary screen, cell lysate, split luciferase complementation, luminescence; actives 0.78% (n = 360,000); Perilipin-5 (Homo sapiens) + 1-acylglycerol-3-phosphate O-acyltransferase ABHD5 (Homo …; inhibition, % at 4 µM; AID 602281, 2012; Split G. princeps luciferase complementation, 4 h;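 active means inhibition above the mean inhibition across every tested compound plus 3 SD, cut at about 22% in these data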
ABHD5-PLIN5 conf: ABHD5-PLIN5 interaction inhibitors, confirmation, biochemical, luminescence | shares compounds with ABHD5 PLIN5 PPI | inhibition, % at 4 µM | actives 67% (n = 2,200); in the data active means inhibition above about 23%
HNF4 split-luc: HNF4 dimerization inhibitors, counter-screen for ABHD5-PLIN5 interaction inhibitor project, biochemical, split-luciferase complementation, luminescence; shares compounds with ABHD5 PLIN5 PPI; inhibition, % at 4 µM; actives 77% (n = 2,200); AID 651674, 2012;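 active means mean inhibition across replicate wells exceeding the computed hit threshold, cut at about 13% in these data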;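 further: light from luciferase halves that rejoin when HNF4 fusion proteins dimerize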
Each line names hits and unclear results; the compound was inactive in the other large screens (follow-up assays come after a bar, where shown). Only some compounds are listed: those with a hit (about 2.5% of all), similar ones and a draw of the others.

Oc1ccc(N=Nc2c(O)ccc3ccccc23)cc1	none
COC(=O)C1CN(Cc2cn(Cc3ccc(Cl)cc3)nn2)CCS(=O)(=O)N1Cc1ccccc1 (stereo not drawn)	none (no result: Arrestin-AP2 inh, Rin1 Abl inh, Beta2AR agonist, ABHD5 PLIN5 PPI)
CCN1/C(=C\C(=S)Nc2ccccc2)Sc2ccccc21	none
CCOc1cc(CCNC(=O)c2cc3sccc3n2CC)ccc1OC	none (no result: Arrestin-AP2 inh, Rin1 Abl inh, Beta2AR agonist, ABHD5 PLIN5 PPI)
OC(CNCC1CCCO1)Cn1c2ccc(Cl)cc2c2cc(Cl)ccc21 (stereo not drawn)	ABHD5 PLIN5 PPI 35 | ABHD5-PLIN5 conf inactive | HNF4 split-luc inactive
Cc1oc(-c2ccc(Cl)cc2)cc1-c1nn2c(-c3ccoc3C)nnc2s1	UHRF1 binding 23, ABHD5 PLIN5 PPI 24 | ABHD5-PLIN5 conf inactive | HNF4 split-luc 17
O=C1C=CC(=O)N1c1ccc2c(c1)C(NC(=O)C(F)(F)F)c1ccccc1-2 (stereo not drawn)	ABHD5 PLIN5 PPI 34 | ABHD5-PLIN5 conf 56 | HNF4 split-luc 99
Cc1cccc(C)c1NC(=O)C1CCN(c2ncccn2)CC1	none (no result: Arrestin-AP2 inh, Rin1 Abl inh, Beta2AR agonist, ABHD5 PLIN5 PPI)
CCCCCNC(=O)C(c1ccc(C(F)(F)F)cc1)n1c(=O)c(-c2ccco2)nc2ccccc21 (stereo not drawn)	UHRF1 binding 21, ABHD5 PLIN5 PPI 83 (no result: Arrestin-AP2 inh, Rin1 Abl inh, Beta2AR agonist) | ABHD5-PLIN5 conf 47 | HNF4 split-luc inactive
Nc1nc(N2CCN(C/C=C/c3ccccc3)CC2)nc2ccccc12	ABHD5 PLIN5 PPI 28 | ABHD5-PLIN5 conf 31 | HNF4 split-luc inactive
CCC[C@H]1[C@@H](OC(=O)NCc2ccc(Cl)c(Cl)c2)CC[C@@]23CCCN2C(=O)CCC[C@@H]13	none (no result: Arrestin-AP2 inh, Rin1 Abl inh, Beta2AR agonist, ABHD5 PLIN5 PPI)
C=CCOc1ccc(C(=O)/C=C2/C(=O)Nc3ccccc32)cc1	ABHD5 PLIN5 PPI 67 | ABHD5-PLIN5 conf 72 | HNF4 split-luc 68
Cc1ccc(CNC(=O)Cc2nc3nc(C)cc(C)n3n2)cc1	none
O=C(NCc1ccccc1)C(c1cccc2ccccc12)n1c(=O)c(-c2ccco2)nc2ccccc21 (stereo not drawn)	ABHD5 PLIN5 PPI 58 (no result: Arrestin-AP2 inh, Rin1 Abl inh, Beta2AR agonist) | ABHD5-PLIN5 conf 97 | HNF4 split-luc 34
CCOc1ccc(-n2c(COc3ccccc3)nnc2SCC(=O)Nc2ccc(OCc3ccccc3)cc2)cc1	none (no result: Arrestin-AP2 inh, Rin1 Abl inh, Beta2AR agonist, ABHD5 PLIN5 PPI)
Cc1ccc(S(=O)(=O)N2C[C@H]3n4c(=O)ccc(=O)n4C[C@H](OC(=O)Nc4cccs4)[C@@]3(O)C2)cc1	ABHD5 PLIN5 PPI 35 (no result: Arrestin-AP2 inh, Beta2AR agonist) | ABHD5-PLIN5 conf 58 | HNF4 split-luc 34
Cc1c[nH]c2cccc(-c3ccc(OCc4ccccc4)cc3)c12	none (no result: Arrestin-AP2 inh, Rin1 Abl inh, Beta2AR agonist, ABHD5 PLIN5 PPI)
O=c1c2ccccc2sn1-c1nccs1	ABHD5 PLIN5 PPI 81 | ABHD5-PLIN5 conf 86 | HNF4 split-luc 118
CCOc1cc(/C=C2\CCC/C(=C\c3cc(Cl)c(O)c(OCC)c3)C2=O)cc(Cl)c1O	ABHD5 PLIN5 PPI 55 | ABHD5-PLIN5 conf 68 | HNF4 split-luc 48
CCCCCNC(=O)C(c1cccc2ccccc12)n1c(=O)c(-c2ccco2)nc2ccccc21 (stereo not drawn)	ABHD5 PLIN5 PPI 84 (no result: Arrestin-AP2 inh, Rin1 Abl inh, Beta2AR agonist) | ABHD5-PLIN5 conf 82 | HNF4 split-luc 35
O=C(Nc1ccccc1Br)C(=O)N1CCCC1	none
CCC(=O)N(CCC(c1ccc(C)cc1)c1ccco1)Cc1ccco1 (stereo not drawn)	ABHD5 PLIN5 PPI 26 | ABHD5-PLIN5 conf inactive | HNF4 split-luc inactive
Cn1c(=O)c([N+](=O)[O-])c(-n2ccnc2)c2ccccc21	ABHD5 PLIN5 PPI 23 | ABHD5-PLIN5 conf inactive | HNF4 split-luc inactive

Assay outcomes as filed in PubChem.
